Experimental data as given in ChEMBL document CHEMBL4368911, “Metal-Binding Pharmacophore Library Yields the Discovery of a Glyoxalase 1 Inhibitor” (J Med Chem, 2019).
Activity calls are given as the source filed them. The rule behind the calls is not given here.

Key:
Lactoylglutathione lyase [1] = biological target: T1, Lactoylglutathione lyase (Homo sapiens, UniProt Q04760); assay: Inhibition recombinant human N-terminal 6His-tagged GLO1 (2 to 184 residues) expressed in Escherichia coli using MG as substrate preincubated for 15 to 20 mins followed by substrate addition and measured every 1 min for 8 mins
Summary of the method: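 Recombinant human GLO1, 40 ng per well, preincubated 15–20 min with inhibitor in 100 mM sodium phosphate pH 7.0. Substrate was GSH + MG hemithioacetal, premixed 20 min at room temperature; DMSO ≤5% final. Absorbance at 240 nm read every 1 min for 8 min. Rates compared with no-inhibitor controls after background subtraction. Chugai-1 as reference.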
Target sequence in this assay (Q04760 whole entry, the tested form may be a part): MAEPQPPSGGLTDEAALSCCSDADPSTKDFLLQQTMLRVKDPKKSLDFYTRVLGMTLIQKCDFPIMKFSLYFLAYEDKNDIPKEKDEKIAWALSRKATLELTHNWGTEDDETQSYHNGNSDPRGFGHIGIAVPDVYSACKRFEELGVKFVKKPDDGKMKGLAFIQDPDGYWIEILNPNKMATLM

Lactoylglutathione lyase [2] = biological target: T1, Lactoylglutathione lyase; assay: Inhibition of human GLO1
Target sequence in this assay (Q04760 whole entry, the tested form may be a part): as above

Lactoylglutathione lyase [3] = biological target: T1, Lactoylglutathione lyase; assay: Inhibition recombinant human N-terminal 6His-tagged GLO1 (2 to 184 residues) expressed in Escherichia coli at 50 uM using MG as substrate preincubated for 15 to 20 mins followed by substrate addition and measured every 1 min for 8 mins
Target sequence in this assay (Q04760 2-184 limits assumed): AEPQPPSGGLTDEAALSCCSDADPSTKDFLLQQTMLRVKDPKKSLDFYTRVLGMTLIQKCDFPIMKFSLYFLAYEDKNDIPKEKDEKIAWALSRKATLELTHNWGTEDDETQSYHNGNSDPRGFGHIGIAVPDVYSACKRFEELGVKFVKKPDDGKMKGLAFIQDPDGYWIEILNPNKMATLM

Mus musculus [4] = assay: In-vivo inhibition of GLO1 in FVB/NJ mouse assessed as increase in methylglyoxal accumulation at 12.5 mg/kg, ip measured at 240 mins post dose by LC-MS/MS analysis relative to control; type: functional; settings: in the assay text read “25 mg/kg” for “12.5 mg/kg”
Summary of the method: (§1)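 Brain MG measured 30–240 min after i.p. dosing and compared with vehicle-treated mice. Brains taken after PBS perfusion under isoflurane, then acetonitrile extraction, homogenization, centrifugation and filtration. LC-MS/MS quantified against an 11-point calibration (5–5000 ng/mL) in blank brain matrix. Expressed per mg brain tissue.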

[5] = Drug uptake in FVB/NJ mouse brain at 25 mg/kg, ip measured after 30 mins post dose by LC-MS/MS analysis; type: ADME, organism-based; settings: read-out: Drug uptake
Summary of the method: (§2)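 Single i.p. dose, then brain sampled at 30, 60, 120 or 240 min, n = 3 per time point. Mice anesthetized with isoflurane and perfused with PBS through the left ventricle. Brains minced, extracted with acetonitrile, bead-homogenized, centrifuged and filtered. LC-MS/MS against an 11-point calibration (5–5000 ng/mL) spiked into blank brain. Median reported as ng/mg wet brain.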

[6] = Drug uptake in FVB/NJ mouse brain at 12.5 mg/kg, ip measured after 240 mins post dose by LC-MS/MS analysis; type: ADME, organism-based; settings: read-out: Drug uptake; summary of the method: as §2
[7] = Drug uptake in FVB/NJ mouse brain at 25 mg/kg, ip measured after 60 mins post dose by LC-MS/MS analysis; type: ADME, organism-based; settings: read-out: Drug uptake; summary of the method: as §2
[8] = Drug uptake in FVB/NJ mouse brain at 25 mg/kg, ip measured after 240 mins post dose by LC-MS/MS analysis; type: ADME, organism-based; settings: read-out: Drug uptake; summary of the method: as §2
[9] = Drug uptake in FVB/NJ mouse brain at 12.5 mg/kg, ip measured after 120 mins post dose by LC-MS/MS analysis; type: ADME, organism-based; settings: read-out: Drug uptake; summary of the method: as §2
Mus musculus [10] = assay: In-vivo inhibition of GLO1 in FVB/NJ mouse assessed as increase in methylglyoxal accumulation at 12.5 mg/kg, ip measured at 30 mins post dose by LC-MS/MS analysis relative to control; type: functional; summary of the method: as §1
Mus musculus [11] = assay: Antidepressant-like activity in FVB/NJ mouse assessed as reduction in immobility at 12.5 mg/kg, ip measured after 120 mins by forced swim test; type: functional, organism-based
Summary of the method: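 Mice 108–148 days old, 12 h light–dark cycle, tested in the light phase. Each mouse got vehicle (8% DMSO, 18% Tween, […]) on one day and drug on the other, i.p., counterbalanced, about 3 weeks apart. FST run 2 h post-injection: 6 min in a bucket filled 48 cm with 23–25 water. Immobility time analysed by ANOVA with sex and test order as factors.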

[12] = Drug uptake in FVB/NJ mouse brain at 12.5 mg/kg, ip measured after 30 mins post dose by LC-MS/MS analysis; type: ADME, organism-based; settings: read-out: Drug uptake; summary of the method: as §2
[13] = Drug uptake in FVB/NJ mouse brain at 12.5 mg/kg, ip measured after 60 mins post dose by LC-MS/MS analysis; type: ADME, organism-based; settings: read-out: Drug uptake; summary of the method: as §2
[14] = Toxicity in FVB/NJ mouse up to 100 mg/kg, ip; type: organism-based; settings: in vivo
Summary of the method: (§3)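 Toxicity in mice judged by observation after i.p. dosing.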

[15] = Drug uptake in FVB/NJ mouse brain at 25 mg/kg, ip measured after 120 mins post dose by LC-MS/MS analysis; type: ADME, organism-based; settings: read-out: Drug uptake; summary of the method: as §2
[16] = Toxicity in FVB/NJ mouse at =>50 mg/kg, ip; type: organism-based; settings: in vivo; summary of the method: as §3

SMILES	IC50 (Lactoylglutathione lyase [1])	further results
Cc1ccc2cccc(NS(=O)(=O)c3ccccc3)c2n1	14.5 µM	
O=S(=O)(Nc1ccc(-c2ccc(F)cc2)c2cccnc12)c1ccccn1	0.72 µM	
O=S(=O)(Cc1ccccc1)Nc1cccc2cccnc12	7.6 µM	
CC(=O)Nc1cccc2cccnc12	> 200 µM	
CS(=O)(=O)Nc1ccc(-c2ccc(Cl)cc2)c2cccnc12	6.2 µM	
O=S(=O)(CCCc1ccccc1)Nc1cccc2cccnc12	4.6 µM	
COc1ccccc1S(=O)(=O)Nc1cccc2cccnc12	> 20 µM	
CS(=O)(=O)Oc1cccc2cccnc12	> 200 µM	
COC(=O)c1c(C)cc(Oc2cc(C)cc(O)c2O)cc1O		Ki (Lactoylglutathione lyase [2]): 0.23 µM
CS(=O)(=O)Nc1ccc(-c2ccncc2)c2cccnc12	> 20 µM	
CCCCS(=O)(=O)Nc1cccc2cccnc12	> 20 µM	
O=S(=O)(Nc1cccc2cccnc12)C1CCCCC1	> 20 µM	
O=S(=O)(CCc1ccccc1)Nc1cccc2cccnc12	8.7 µM	
O=S(=O)(Nc1cccc2cccnc12)c1cccs1	4.9 µM	
CS(=O)(=O)Nc1ccc(-c2cccs2)c2cccnc12	15.4 µM	
Cc1ccc2cccc(NS(C)(=O)=O)c2n1	43 µM	
CS(=O)(=O)Nc1cccc2cccnc12	18.5 µM	inhibition (Lactoylglutathione lyase [3]): > 50%
O=S(=O)(Nc1ccc(-c2ccc(Cl)c(Cl)c2)c2cccnc12)c1ccccn1	0.54 µM	
CS(=O)(=O)Nc1ccc(N2CCCCC2)c2cccnc12	> 100 µM	
O=S(=O)(Nc1cccc2cccnc12)c1cccnc1	11.2 µM	

SMILES	IC50 (Lactoylglutathione lyase [1])	further results
CS(=O)(=O)Nc1ccc(-c2ccco2)c2cccnc12	11.9 µM	
O=S(=O)(Nc1cccc2cccnc12)c1ccc2ccccc2c1	3.6 µM	
O=C1Cc2cc(S(=O)(=O)Nc3cccc4cccnc34)ccc2N1	6.6 µM	
COc1ccc(-c2ccc(NS(=O)(=O)c3ccccn3)c3ncccc23)cc1	0.64 µM	
CS(=O)(=O)Nc1ccc(-c2ccc3c(c2)OCO3)c2cccnc12	11.2 µM	
O=S(=O)(Nc1cc(CCc2ccccc2)cc2cccnc12)c1ccccn1	1.21 µM	
COc1cccc(-c2ccc(NS(=O)(=O)c3ccccn3)c3ncccc23)c1	1.04 µM	
CS(=O)(=O)Nc1ccc(-c2cncnc2)c2cccnc12	> 20 µM	
O=S(=O)(Nc1cccc2cccnc12)c1ccccn1	1.3 µM	
Cn1cnc(S(=O)(=O)Nc2cccc3cccnc23)c1	5.5 µM	
COc1cc(CCc2cc(NS(=O)(=O)c3ccccn3)c3ncccc3c2)cc(OC)c1	0.46 to 0.463 µM	fold change (FC) (Mus musculus [4]): 13; concentration at 0.5 h [5]: 400 ng/g; concentration at 4 h [6]: 2200 ng/g; concentration at 1 h [7]: 6700 ng/g; concentration at 4 h [8]: 8300 ng/g; concentration at 2 h [9]: 6000 ng/g; fold change (FC) (Mus musculus [10]): 11; Activity (Mus musculus [11]): Active; concentration at 0.5 h [12]: 2100 ng/g; concentration at 1 h [13]: 14400 ng/g; Activity [14]: Non-Toxic; concentration at 2 h [15]: 18900 ng/g
N#Cc1ccccc1S(=O)(=O)Nc1cccc2cccnc12	> 20 µM	
CS(=O)(=O)Nc1ccc(N2CCOCC2)c2cccnc12	> 100 µM	
O=S(=O)(Nc1cc(CCc2ccc(F)cc2)cc2cccnc12)c1ccccn1	1.32 µM	
O=S(=O)(Nc1ccc(-c2ccc(Cl)cc2)c2cccnc12)c1ccccn1	0.48 µM	Activity [16]: Toxic
O=S(=O)(Nc1ccc(-c2cccc(Cl)c2)c2cccnc12)c1ccccn1	0.37 µM	
CNS(=O)(=O)c1cccc2cccnc12	> 200 µM	
O=S(=O)(Nc1cccc2cccnc12)c1ccc2c(c1)OCO2	6.1 µM	
CS(=O)(=O)Nc1ccc(-c2ccc(F)c(F)c2)c2cccnc12	13.9 µM	
CS(=O)(=O)Nc1cccc2ccncc12	> 200 µM	

SMILES	IC50 (Lactoylglutathione lyase [1])	further results
CSc1nc2ccc(S(=O)(=O)Nc3cccc4cccnc34)cc2s1	3.9 µM	
CC(C)S(=O)(=O)Nc1cccc2cccnc12	> 20 µM	
N#Cc1ccc(S(=O)(=O)Nc2cccc3cccnc23)cc1	6.6 µM	
COc1ccc(-c2ccc(NS(=O)(=O)c3ccccn3)c3ncccc23)cc1Cl	0.59 µM	
Cn1cc(S(=O)(=O)Nc2cccc3cccnc23)cn1	> 20 µM	
O=S(=O)(Nc1cccc2cccnc12)c1ccccc1	8.5 µM	
O=S(=O)(Nc1cccc2cccnc12)c1ccc2ncsc2c1	3.9 µM	
O=S(=O)(Nc1ccc(CCc2ccc(F)cc2)c2cccnc12)c1ccccn1	0.79 µM	
N#Cc1cccc(S(=O)(=O)Nc2cccc3cccnc23)c1	7.3 µM	
O=S(=O)(Nc1ccc(CCc2ccccc2)c2cccnc12)c1ccccn1	0.79 µM	
O=S(=O)(Nc1ccc(-c2ccccc2)c2cccnc12)c1ccccn1	0.5 µM	
O=S(=O)(Nc1cccc2cccnc12)c1ccc(F)cc1	7.5 µM	
COc1ccc(S(=O)(=O)Nc2cccc3cccnc23)cc1	7 µM	
COc1cccc(S(=O)(=O)Nc2cccc3cccnc23)c1	6.9 µM	
CC(C)(C)c1ccc(S(=O)(=O)Nc2cccc3cccnc23)cc1	4.2 µM	
CS(=O)(=O)Nc1ccc(-c2ccccc2)c2cccnc12	11.5 µM	
O=S(=O)(Nc1cccc2cccnc12)c1ccc(F)c(F)c1	5.7 µM	
CS(=O)(=O)Nc1cccc2ncccc12	> 200 µM	
O=S(=O)(Nc1cccc2cccnc12)C1CC1	> 20 µM	
COc1cc(OC)cc(-c2ccc(NS(=O)(=O)c3ccccn3)c3ncccc23)c1	1.19 µM	
